Several values for one entry are separate records, joined by “and”; a condition that tells them apart may be missing. Equal entries are not always repeated.
Tested on: HEK-293T
Experiment: Multiplex assay against HEK293T;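 as to Population Tubulin-Different-Phenotype (%): share of the cells with healthy nuclei that show this phenotype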
Type: toxicity, cell-based
Details: human
Method in brief: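 Phenotypes for tubulin, mitochondrial mass and membrane permeability are expressed as per cents of healthy-nucleus cells. Cells were stained live at seeding with Hoechst33342, BioTracker Green Microtubule Cytoskeleton Dye, MitoTracker Red and Annexin V Alexa Fluor 680, then imaged after compound addition on a CQ1 microscope at 37°C and 5% CO2. Machine-learning gating in CellPathfinder separated Hoechst high-intensity objects from normal cells, divided normal cells by nuclear state (healthy, pyknosed, fragmented) and divided pyknosed cells into mitotic or apoptotic.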

[1] = 12 h, 10 µM, compound concentration 10 uM, replicate 1
[2] = 12 h, 10 µM, compound concentration 10 uM, replicate 2
[3] = 24 h, 10 µM, compound concentration 10 uM, replicate 1
[4] = 24 h, 10 µM, compound concentration 10 uM, replicate 2
[5] = 12 h, 1 µM, compound concentration 1 uM, replicate 1
[6] = 12 h, 1 µM, compound concentration 1 uM, replicate 2
[7] = 24 h, 1 µM, compound concentration 1 uM, replicate 1
[8] = 24 h, 1 µM, compound concentration 1 uM, replicate 2
[9] = 48 h, 1 µM, compound concentration 1 uM, replicate 1
[10] = 48 h, 1 µM, compound concentration 1 uM, replicate 2
[11] = 48 h, 10 µM, compound concentration 10 uM, replicate 1
[12] = 48 h, 10 µM, compound concentration 10 uM, replicate 2

`CN1C(=O)c2sccc2N(C)c2nc(Nc3ccc(S(N)(=O)=O)cc3)ncc21` was tested, and the “Population Apoptotic (%)” value [1] was 16% and 18%, the “Population Fragmented Nuclei (%)” value [1] was 26% and 12% and the “Population Healthy Nuclei (%)” value [1] was 60% and 76%. For the same compound, the “Population Hoechst High Intensity Objects (%)” value [1] was 18% and 7%, the “Population Membrane Permeable-Phenotype (%)” value [1] was 4% and 3% and the “Population Mitochondria Different-Phenotype (%)” value [1] was 4% and 2%. For the same compound, the “Population Mitotic Cells (%)” value [1] was 83% and 81%, the “Population Normal (%)” value [1] was 81% and 92% and the “Population Pyknosed Nuclei (%)” value [1] was 13% and 11%. The “Population Tubulin-Different-Phenotype (%)” value [1] was 0%, the “Total Cell Count” value [1] was 672 and 727 and the “Population Apoptotic (%)” value [2] was 8% and 7%. For the same compound, the “Population Fragmented Nuclei (%)” value [2] was 8% and 4%, the “Population Healthy Nuclei (%)” value [2] was 86% and 85% and the “Population Hoechst High Intensity Objects (%)” value [2] was 1% and 2%. For the same compound, the “Population Membrane Permeable-Phenotype (%)” value [2] was 1% and 0%, the “Population Mitochondria Different-Phenotype (%)” value [2] was 7% and 9% and the “Population Mitotic Cells (%)” value [2] was 91% and 92%. For the same compound, the “Population Normal (%)” value [2] was 98% and 97%, the “Population Pyknosed Nuclei (%)” value [2] was 4% and 10% and the “Population Tubulin-Different-Phenotype (%)” value [2] was 4% and 1%. The “Total Cell Count” value [2] was 1564 and 1180, the “Population Apoptotic (%)” value [3] was 19% and 15% and the “Population Fragmented Nuclei (%)” value [3] was 14% and 20%. For the same compound, the “Population Healthy Nuclei (%)” value [3] was 79% and 69%, the “Population Membrane Permeable-Phenotype (%)” value [3] was 5% and the “Population Mitochondria Different-Phenotype (%)” value [3] was 2% and 3%. The “Population Mitotic Cells (%)” value [3] was 80% and 84%, the “Population Normal (%)” value [3] was 95% and 82% and the “Population Pyknosed Nuclei (%)” value [3] was 6% and 10%. The “Population Tubulin-Different-Phenotype (%)” value [3] was 1%, the “Total Cell Count” value [3] was 894 and 614 and the “Population Apoptotic (%)” value [4] was 6% and 4%. For the same compound, the “Population Fragmented Nuclei (%)” value [4] was 25% and 12%, the “Population Healthy Nuclei (%)” value [4] was 71% and 80% and the “Population Hoechst High Intensity Objects (%)” value [4] was 2%. For the same compound, the “Population Membrane Permeable-Phenotype (%)” value [4] was 3% and 1%, the “Population Mitochondria Different-Phenotype (%)” value [4] was 1% and the “Population Mitotic Cells (%)” value [4] was 93% and 95%. For the same compound, the “Population Normal (%)” value [4] was 97%, the “Population Pyknosed Nuclei (%)” value [4] was 2% and 7% and the “Population Tubulin-Different-Phenotype (%)” value [4] was 4% and 2%. For the same compound, the “Total Cell Count” value [4] was 2712 and 1180.
In the case of `CN1CCN(c2ccc(OC(F)(F)F)c(Nc3ncc4c(n3)-c3c(c(C(N)=O)nn3CCO)CC4)c2)CC1` [ONVANSERTIB], the “Population Apoptotic (%)” value [5] is reported as 68%, the “Population Fragmented Nuclei (%)” value [5] is reported as 13% and the “Population Healthy Nuclei (%)” value [5] is reported as 36%. For the same compound, the “Population Hoechst High Intensity Objects (%)” value [5] was 16%, the “Population Membrane Permeable-Phenotype (%)” value [5] was 6% and the “Population Mitochondria Different-Phenotype (%)” value [5] was 83%. The “Population Mitotic Cells (%)” value [5] was 31%, the “Population Normal (%)” value [5] was 83% and the “Population Pyknosed Nuclei (%)” value [5] was 50%. The “Population Tubulin-Different-Phenotype (%)” value [5] was 39%, the “Total Cell Count” value [5] was 216 and the “Population Apoptotic (%)” value [6] was 21%. For the same compound, the “Population Fragmented Nuclei (%)” value [6] was 11%, the “Population Healthy Nuclei (%)” value [6] was 23% and the “Population Hoechst High Intensity Objects (%)” value [6] was 5%. The “Population Membrane Permeable-Phenotype (%)” value [6] was 0%, the “Population Mitochondria Different-Phenotype (%)” value [6] was 32% and the “Population Mitotic Cells (%)” value [6] was 78%. For the same compound, the “Population Normal (%)” value [6] was 94%, the “Population Pyknosed Nuclei (%)” value [6] was 65% and the “Population Tubulin-Different-Phenotype (%)” value [6] was 24%. For the same compound, the “Total Cell Count” value [6] was 113, the “Population Apoptotic (%)” value [1] was 67% and the “Population Fragmented Nuclei (%)” value [1] was 8%. For the same compound, the “Population Healthy Nuclei (%)” value [1] was 41%, the “Population Hoechst High Intensity Objects (%)” value [1] was 12% and the “Population Mitochondria Different-Phenotype (%)” value [1] was 98%. For the same compound, the “Population Mitotic Cells (%)” value [1] was 32%, the “Population Normal (%)” value [1] was 87% and the “Population Pyknosed Nuclei (%)” value [1] was 49%. For the same compound, the “Population Tubulin-Different-Phenotype (%)” value [1] was 96%, the “Total Cell Count” value [1] was 269 and the “Population Apoptotic (%)” value [2] was 31%. For the same compound, the “Population Fragmented Nuclei (%)” value [2] was 5%, the “Population Healthy Nuclei (%)” value [2] was 30% and the “Population Hoechst High Intensity Objects (%)” value [2] was 2%. The “Population Membrane Permeable-Phenotype (%)” value [2] was 1%, the “Population Mitochondria Different-Phenotype (%)” value [2] was 82% and the “Population Mitotic Cells (%)” value [2] was 68%. For the same compound, the “Population Normal (%)” value [2] was 97%, the “Population Pyknosed Nuclei (%)” value [2] was 64% and the “Population Tubulin-Different-Phenotype (%)” value [2] was 81%. The “Total Cell Count” value [2] was 234, the “Population Apoptotic (%)” value [7] was 60% and the “Population Fragmented Nuclei (%)” value [7] was 16%. The “Population Healthy Nuclei (%)” value [7] was 23%, the “Population Hoechst High Intensity Objects (%)” value [7] was 14% and the “Population Membrane Permeable-Phenotype (%)” value [7] was 9%. The “Population Mitochondria Different-Phenotype (%)” value [7] was 83%, the “Population Mitotic Cells (%)” value [7] was 39% and the “Population Normal (%)” value [7] was 85%. The “Population Pyknosed Nuclei (%)” value [7] was 60%, the “Population Tubulin-Different-Phenotype (%)” value [7] was 67% and the “Total Cell Count” value [7] was 211. The “Population Apoptotic (%)” value [8] was 15%, the “Population Fragmented Nuclei (%)” value [8] was 11% and the “Population Healthy Nuclei (%)” value [8] was 26%. The “Population Hoechst High Intensity Objects (%)” value [8] was 9%, the “Population Membrane Permeable-Phenotype (%)” value [8] was 0% and the “Population Mitochondria Different-Phenotype (%)” value [8] was 68%. The “Population Mitotic Cells (%)” value [8] was 84%, the “Population Normal (%)” value [8] was 90% and the “Population Pyknosed Nuclei (%)” value [8] was 62%. The “Population Tubulin-Different-Phenotype (%)” value [8] was 62%, the “Total Cell Count” value [8] was 122 and the “Population Apoptotic (%)” value [3] was 55%. The “Population Fragmented Nuclei (%)” value [3] was 7%, the “Population Healthy Nuclei (%)” value [3] was 41% and the “Population Hoechst High Intensity Objects (%)” value [3] was 15%. The “Population Membrane Permeable-Phenotype (%)” value [3] was 2%, the “Population Mitochondria Different-Phenotype (%)” value [3] was 95% and the “Population Mitotic Cells (%)” value [3] was 44%. For the same compound, the “Population Normal (%)” value [3] was 84%, the “Population Pyknosed Nuclei (%)” value [3] was 50% and the “Population Tubulin-Different-Phenotype (%)” value [3] was 90%. For the same compound, the “Total Cell Count” value [3] was 303, the “Population Apoptotic (%)” value [4] was 42% and the “Population Fragmented Nuclei (%)” value [4] was 5%. For the same compound, the “Population Healthy Nuclei (%)” value [4] was 39%, the “Population Hoechst High Intensity Objects (%)” value [4] was 4% and the “Population Membrane Permeable-Phenotype (%)” value [4] was 4%. For the same compound, the “Population Mitochondria Different-Phenotype (%)” value [4] was 83%, the “Population Mitotic Cells (%)” value [4] was 57% and the “Population Normal (%)” value [4] was 95%. For the same compound, the “Population Pyknosed Nuclei (%)” value [4] was 54%, the “Population Tubulin-Different-Phenotype (%)” value [4] was 83% and the “Total Cell Count” value [4] was 256. The “Population Apoptotic (%)” value [9] was 57%, the “Population Fragmented Nuclei (%)” value [9] was 20% and the “Population Healthy Nuclei (%)” value [9] was 18%. The “Population Hoechst High Intensity Objects (%)” value [9] was 20%, the “Population Membrane Permeable-Phenotype (%)” value [9] was 0% and the “Population Mitochondria Different-Phenotype (%)” value [9] was 59%. For the same compound, the “Population Mitotic Cells (%)” value [9] was 42%, the “Population Normal (%)” value [9] was 79% and the “Population Pyknosed Nuclei (%)” value [9] was 60%. For the same compound, the “Population Tubulin-Different-Phenotype (%)” value [9] was 43%, the “Total Cell Count” value [9] was 213 and the “Population Apoptotic (%)” value [10] was 36%. The “Population Fragmented Nuclei (%)” value [10] was 12%, the “Population Healthy Nuclei (%)” value [10] was 45% and the “Population Hoechst High Intensity Objects (%)” value [10] was 8%. For the same compound, the “Population Membrane Permeable-Phenotype (%)” value [10] was 6%, the “Population Mitochondria Different-Phenotype (%)” value [10] was 30% and the “Population Mitotic Cells (%)” value [10] was 63%. For the same compound, the “Population Normal (%)” value [10] was 91%, the “Population Pyknosed Nuclei (%)” value [10] was 42% and the “Population Tubulin-Different-Phenotype (%)” value [10] was 59%. The “Total Cell Count” value [10] was 118, the “Population Apoptotic (%)” value [11] was 64% and the “Population Fragmented Nuclei (%)” value [11] was 14%. For the same compound, the “Population Healthy Nuclei (%)” value [11] was 29%, the “Population Hoechst High Intensity Objects (%)” value [11] was 14% and the “Population Membrane Permeable-Phenotype (%)” value [11] was 2%. For the same compound, the “Population Mitochondria Different-Phenotype (%)” value [11] was 95%, the “Population Mitotic Cells (%)” value [11] was 35% and the “Population Normal (%)” value [11] was 85%. For the same compound, the “Population Pyknosed Nuclei (%)” value [11] was 55%, the “Population Tubulin-Different-Phenotype (%)” value [11] was 89% and the “Total Cell Count” value [11] was 267. The “Population Apoptotic (%)” value [12] was 51%, the “Population Fragmented Nuclei (%)” value [12] was 6% and the “Population Healthy Nuclei (%)” value [12] was 42%. For the same compound, the “Population Hoechst High Intensity Objects (%)” value [12] was 6%, the “Population Mitochondria Different-Phenotype (%)” value [12] was 78% and the “Population Mitotic Cells (%)” value [12] was 48%. For the same compound, the “Population Normal (%)” value [12] was 93%, the “Population Pyknosed Nuclei (%)” value [12] was 51% and the “Population Tubulin-Different-Phenotype (%)” value [12] was 84%. The “Total Cell Count” value [12] was 246.
